Assay results published in paper PMC5429141 (Nature structural & molecular biology, 2016).

Assays:
[1] = molecular target: wild-type EcTrmD (Escherichia coli, UniProt P0A873); format: biochemical, E. coli; conditions: single turnover, 37 °C
[2] = test system: EcTrmD G55A; assay: Pre-steady-state methyl transfer kinetics, G55A mutant; format: biochemical, E. coli; conditions: G55A relative to wild-type enzyme
[3] = test system: EcTrmD G59A; assay: Pre-steady-state methyl transfer kinetics, G59A mutant; format: biochemical, E. coli; conditions: G59A relative to wild-type enzyme
[4] = test system: EcTrmD Y86A; assay: Pre-steady-state methyl transfer kinetics, Y86A mutant; format: biochemical, E. coli; conditions: Y86A relative to wild-type enzyme
[5] = test system: EcTrmD P89A; assay: Pre-steady-state methyl transfer kinetics, P89A mutant; format: biochemical, E. coli; conditions: P89A relative to wild-type enzyme
[6] = test system: EcTrmD Q90A; assay: Pre-steady-state methyl transfer kinetics, Q90A mutant; format: biochemical, E. coli; conditions: Q90A relative to wild-type enzyme
[7] = test system: EcTrmD P89W; assay: Pre-steady-state methyl transfer kinetics, P89W mutant; format: biochemical, E. coli; conditions: P89W relative to wild-type enzyme
[8] = test system: EcTrmD Y115A; assay: Pre-steady-state methyl transfer kinetics, Y115A mutant; format: biochemical, E. coli; conditions: Y115A relative to wild-type enzyme
[9] = test system: EcTrmD E116A; assay: Pre-steady-state methyl transfer kinetics, E116A mutant; format: biochemical, E. coli; conditions: E116A relative to wild-type enzyme
[10] = test system: EcTrmD Y115F; assay: Pre-steady-state methyl transfer kinetics, Y115F mutant; format: biochemical, E. coli; conditions: Y115F relative to wild-type enzyme
[11] = test system: EcTrmD G134A; assay: Pre-steady-state methyl transfer kinetics, G134A mutant; format: biochemical, E. coli; conditions: G134A relative to wild-type enzyme
[12] = test system: EcTrmD Y136A; assay: Pre-steady-state methyl transfer kinetics, Y136A mutant; format: biochemical, E. coli; conditions: Y136A relative to wild-type enzyme
[13] = test system: EcTrmD G141A; assay: Pre-steady-state methyl transfer kinetics, G141A mutant; format: biochemical, E. coli; conditions: G141A relative to wild-type enzyme
[14] = test system: EcTrmD S170*A; assay: Pre-steady-state methyl transfer kinetics, S170*A mutant; format: biochemical, E. coli; conditions: S170*A relative to wild-type enzyme
[15] = test system: EcTrmD D177*A; assay: Pre-steady-state methyl transfer kinetics, D177*A mutant; format: biochemical, E. coli; conditions: D177*A relative to wild-type enzyme
[16] = test system: EcTrmD H180*A; assay: Pre-steady-state methyl transfer kinetics, H180*A mutant; format: biochemical, E. coli; conditions: H180*A relative to wild-type enzyme
[17] = test system: EcTrmD R154A; assay: Pre-steady-state methyl transfer kinetics, R154A mutant; format: biochemical, E. coli; conditions: R154A relative to wild-type enzyme
[18] = test system: EcTrmD D169*A; assay: Pre-steady-state methyl transfer kinetics, D169*A mutant; format: biochemical, E. coli; conditions: D169*A relative to wild-type enzyme
[19] = molecular target: wild-type TrmD dimer (Escherichia coli, UniProt P0A873); assay: Fluorescence titration; format: binding, E. coli; conditions: wild-type enzyme; room temperature; pH 8.0
wild-type TrmD dimer, sequence (P0A873 whole entry): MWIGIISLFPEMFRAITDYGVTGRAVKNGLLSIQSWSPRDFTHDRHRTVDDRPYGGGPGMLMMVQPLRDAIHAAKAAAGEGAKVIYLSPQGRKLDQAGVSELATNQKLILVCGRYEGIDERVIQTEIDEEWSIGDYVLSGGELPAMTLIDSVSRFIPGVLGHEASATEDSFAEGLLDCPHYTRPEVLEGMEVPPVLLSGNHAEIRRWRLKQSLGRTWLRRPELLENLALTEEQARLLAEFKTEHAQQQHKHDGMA
In short: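 His-tagged enzyme expressed in E. coli SG13009 and purified by cobalt-affinity and MonoQ ion-exchange chromatography. Concentration was measured by Bradford against BSA and corrected for active dimer fraction. Increasing AdoMet was added to the dimer, and intrinsic Trp fluorescence quenching was followed with excitation at 295 nm and emission at 304–400 nm.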

[20] = molecular target: TrmD Y115A dimer (Escherichia coli, UniProt P0A873, Y115A); format: binding, E. coli; conditions: Y115 mutant; room temperature; pH 8.0
TrmD Y115A dimer, sequence (P0A873 whole entry Y115A): as the sequence (P0A873 whole entry) above, with Y115A counted along it

wild-type EcTrmD, sequence (P0A873 whole entry): as the sequence (P0A873 whole entry) above

C[S+](CC[C@H](N)C(=O)[O-])C[C@H]1O[C@@H](n2cnc3c(N)ncnc32)[C@H](O)[C@@H]1O (some centres unmarked) [AdoMet, S-adenosyl methionine]
kchem from enzyme titration of AdoMet [1]: 0.113 ± 0.003 s⁻¹ | fold-change in Kd (AdoMet), effect on AdoMet binding [2]: 12.8 fold | fold-change in Kd (AdoMet), effect on AdoMet binding [3]: 3.2 fold | fold-change in Kd (AdoMet), effect on AdoMet binding [4]: 2.8 fold | fold-change in Kd (AdoMet), effect on AdoMet binding [5]: 2.6 fold | fold-change in Kd (AdoMet), effect on AdoMet binding [6]: 1.2 fold | fold-change in Kd (AdoMet), effect on AdoMet binding [7]: 23 fold | fold-change in Kd (AdoMet), effect on AdoMet binding [8]: 6.3 fold | fold-change in Kd (AdoMet), effect on AdoMet binding [9]: 6.0 fold | fold-change in Kd (AdoMet), effect on AdoMet binding [10]: 8.0 fold | fold-change in Kd (AdoMet), decrease in AdoMet binding [11]: 19.0 fold | fold-change in Kd (AdoMet), decrease in AdoMet binding [12]: 8.4 fold | fold-change in Kd (AdoMet), decrease in AdoMet binding [13]: 32.2 fold | fold-change in Kd (AdoMet), decrease in AdoMet binding [14]: 2.6 fold | fold-change in Kd (AdoMet), decrease in AdoMet binding [15]: 9.0 fold | fold-change in Kd (AdoMet), decrease in AdoMet binding [16]: 4.4 fold | effect on AdoMet binding [17]: neither had an effect | effect on AdoMet binding [18]: neither had an effect | binding stoichiometry of AdoMet per dimer [19]: two molecules of AdoMet per dimer | binding stoichiometry of AdoMet per dimer [20]: two molecules of AdoMet per dimer
